In ChEMBL document CHEMBL2029238, “Contribution of phosphates and adenine to the potency of adenophostins at the IP₃ receptor: synthesis of all possible bisphosphates of adenophostin A” (J Med Chem, 2012) one finds EC50 and Activity data, which are given here for six compounds.

Assay type in all cases: functional, cell-based
Experiment [1] deals with Inositol 1,4,5-trisphosphate-gated calcium channel ITPR1 (Rattus norvegicus, UniProt P29994). Nature of the experiment: Agonist activity at rat IP3R1 expressed in chicken DT40 cells assessed as induction of Ca2+ release. Put shortly:
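DT40 cells stably expressing only rat IP3R1 loaded with Mag-fluo-4AM (20 μM, 1 h, 20 °C). Permeabilized with saponin (10 μg/mL, 4 min, 37 °C), then washed in Mg2+-free cytosol-like medium (~200 nM free Ca2+, pH 7.0). ER Ca2+ loaded with 1.5 mM Mg-ATP for 150 s before ligand addition.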

Experiment [2] addresses Inositol 1,4,5-trisphosphate-gated calcium channel ITPR1 (Rattus norvegicus) (UniProt P29994). Put plainly: Agonist activity at rat IP3R1 expressed in chicken DT40 cells assessed as Ca2+ release relative to control. The method in brief: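 DT40 cells stably expressing only rat IP3R1 loaded with Mag-fluo-4AM (20 μM, 1 h, 20 °C). Permeabilized with saponin (10 μg/mL, 4 min, 37 °C), then washed in Mg2+-free cytosol-like medium (~200 nM free Ca2+, pH 7.0). ER Ca2+ loaded with 1.5 mM Mg-ATP for 150 s before ligand addition. Release measured by luminal fluorescence (ex 485/em 520 nm) as a fraction of the 1 μM ionomycin-releasable content.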

Experiment [3] has the same target. Nature of the experiment: Agonist activity at rat IP3R1 expressed in chicken DT40 cells assessed as Ca2+ release at 50 uM relative to control.

Sequence of Inositol 1,4,5-trisphosphate-gated calcium channel ITPR1 (Rattus norvegicus) (P29994 whole entry, looked up): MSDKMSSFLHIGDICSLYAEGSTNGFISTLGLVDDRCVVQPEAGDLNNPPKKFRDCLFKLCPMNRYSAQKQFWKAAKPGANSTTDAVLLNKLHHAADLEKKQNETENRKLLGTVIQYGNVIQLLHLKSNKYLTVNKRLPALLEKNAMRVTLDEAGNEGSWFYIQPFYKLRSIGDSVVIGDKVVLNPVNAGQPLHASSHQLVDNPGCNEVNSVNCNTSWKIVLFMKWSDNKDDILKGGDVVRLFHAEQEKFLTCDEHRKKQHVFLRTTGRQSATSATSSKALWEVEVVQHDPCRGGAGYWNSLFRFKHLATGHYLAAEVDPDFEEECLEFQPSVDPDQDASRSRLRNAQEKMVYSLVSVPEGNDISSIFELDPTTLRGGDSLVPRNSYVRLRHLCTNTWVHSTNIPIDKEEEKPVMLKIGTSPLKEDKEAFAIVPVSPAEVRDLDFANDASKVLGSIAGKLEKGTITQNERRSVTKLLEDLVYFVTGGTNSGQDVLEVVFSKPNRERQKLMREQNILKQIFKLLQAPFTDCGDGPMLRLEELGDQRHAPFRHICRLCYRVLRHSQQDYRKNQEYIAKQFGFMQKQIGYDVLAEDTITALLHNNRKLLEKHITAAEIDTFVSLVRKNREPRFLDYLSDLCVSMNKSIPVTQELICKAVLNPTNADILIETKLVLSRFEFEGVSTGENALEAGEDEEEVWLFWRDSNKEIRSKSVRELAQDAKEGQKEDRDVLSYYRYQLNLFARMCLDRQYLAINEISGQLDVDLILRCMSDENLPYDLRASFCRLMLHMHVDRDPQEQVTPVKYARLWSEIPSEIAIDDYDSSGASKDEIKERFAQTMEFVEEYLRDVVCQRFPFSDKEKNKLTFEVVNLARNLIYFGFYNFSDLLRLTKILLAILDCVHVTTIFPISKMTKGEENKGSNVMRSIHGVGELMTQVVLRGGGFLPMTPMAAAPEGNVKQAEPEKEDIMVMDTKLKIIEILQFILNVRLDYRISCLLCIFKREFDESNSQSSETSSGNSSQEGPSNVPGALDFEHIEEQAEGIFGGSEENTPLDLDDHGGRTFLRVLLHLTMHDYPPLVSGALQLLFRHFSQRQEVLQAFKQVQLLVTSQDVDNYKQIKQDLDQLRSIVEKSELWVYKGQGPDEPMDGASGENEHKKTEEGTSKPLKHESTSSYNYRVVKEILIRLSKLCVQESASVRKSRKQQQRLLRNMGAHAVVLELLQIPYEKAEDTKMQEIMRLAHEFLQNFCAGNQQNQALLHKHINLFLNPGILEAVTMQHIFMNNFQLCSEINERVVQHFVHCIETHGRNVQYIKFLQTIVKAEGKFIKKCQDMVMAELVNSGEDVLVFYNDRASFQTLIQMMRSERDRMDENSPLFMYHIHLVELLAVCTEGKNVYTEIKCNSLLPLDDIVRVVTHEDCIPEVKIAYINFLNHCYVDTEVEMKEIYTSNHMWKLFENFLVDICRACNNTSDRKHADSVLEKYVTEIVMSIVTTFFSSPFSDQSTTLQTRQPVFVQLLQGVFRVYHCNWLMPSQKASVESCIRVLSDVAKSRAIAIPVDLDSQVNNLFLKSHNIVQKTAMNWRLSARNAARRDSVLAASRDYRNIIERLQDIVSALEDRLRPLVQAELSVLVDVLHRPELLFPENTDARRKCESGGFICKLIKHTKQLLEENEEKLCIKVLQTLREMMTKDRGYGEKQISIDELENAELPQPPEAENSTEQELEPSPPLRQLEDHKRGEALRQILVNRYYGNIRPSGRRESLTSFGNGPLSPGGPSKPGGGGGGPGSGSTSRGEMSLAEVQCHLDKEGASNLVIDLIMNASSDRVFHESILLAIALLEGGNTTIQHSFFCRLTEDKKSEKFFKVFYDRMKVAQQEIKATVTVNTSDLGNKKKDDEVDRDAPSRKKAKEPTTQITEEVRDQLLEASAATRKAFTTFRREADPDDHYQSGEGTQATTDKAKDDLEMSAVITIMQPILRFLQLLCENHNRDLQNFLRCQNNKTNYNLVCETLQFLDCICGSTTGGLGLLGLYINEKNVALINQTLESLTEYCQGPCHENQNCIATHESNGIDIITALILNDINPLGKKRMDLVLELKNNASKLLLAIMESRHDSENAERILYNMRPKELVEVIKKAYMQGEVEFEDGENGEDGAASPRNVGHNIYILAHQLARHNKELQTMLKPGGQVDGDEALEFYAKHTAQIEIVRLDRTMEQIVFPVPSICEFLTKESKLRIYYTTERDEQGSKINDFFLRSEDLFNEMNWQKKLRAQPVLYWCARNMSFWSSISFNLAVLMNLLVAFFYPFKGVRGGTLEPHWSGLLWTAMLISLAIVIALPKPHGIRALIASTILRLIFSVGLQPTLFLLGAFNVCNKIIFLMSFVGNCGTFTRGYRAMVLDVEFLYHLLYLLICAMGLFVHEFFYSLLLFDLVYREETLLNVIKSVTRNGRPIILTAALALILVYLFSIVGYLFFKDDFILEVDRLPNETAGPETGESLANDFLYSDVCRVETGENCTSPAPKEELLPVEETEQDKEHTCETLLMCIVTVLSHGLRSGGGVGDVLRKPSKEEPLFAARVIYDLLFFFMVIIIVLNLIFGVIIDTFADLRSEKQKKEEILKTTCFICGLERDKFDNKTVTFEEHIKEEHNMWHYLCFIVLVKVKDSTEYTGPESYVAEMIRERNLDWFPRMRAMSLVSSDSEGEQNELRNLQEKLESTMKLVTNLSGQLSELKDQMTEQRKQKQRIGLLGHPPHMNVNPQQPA

In the case of `Nc1ncnc2c1ncn2[C@@H]1O[C@H](CO)[C@@H](O[C@H]2O[C@H](CO)[C@@H](OP(=O)(O)O)[C@H](OP(=O)(O)O)[C@H]2O)[C@H]1OP(=O)(O)O` [ADENOPHOSTIN A], the EC50 (commonly the concentration at which the effect is half-maximal) in experiment [1] came out at 0.0028 µM.
As to `O=P(O)(O)O[C@H]1[C@H](OP(=O)(O)O)[C@@H](O)C(O)O[C@@H]1CO` (stereo not given in full), the Activity in experiment [2] came out at 72%. For the same compound, the EC50 in experiment [1] is 25.2 µM.
Regarding `Nc1ncnc2c1ncn2[C@@H]1O[C@H](CO)[C@@H](O[C@H]2O[C@H](CO)[C@@H](O)[C@H](OP(=O)(O)O)[C@H]2O)[C@H]1OP(=O)(O)O`, in experiment [3], the Activity amounted to 8%.
Regarding `Nc1ncnc2c1ncn2[C@@H]1O[C@H](CO)[C@@H](O[C@H]2O[C@H](CO)[C@@H](OP(=O)(O)O)[C@H](OP(=O)(O)O)[C@H]2O)[C@H]1O`, in experiment [2], the Activity was found to be 67%. Further, the EC50 in experiment [1] turned out to be 0.107 µM.
Take `Nc1ncnc2c1ncn2[C@@H]1O[C@H](CO)[C@@H](O[C@H]2O[C@H](CO)[C@@H](OP(=O)(O)O)[C@H](O)[C@H]2O)[C@H]1OP(=O)(O)O`: the Activity in experiment [3] came out at 53%. Also, in experiment [1], the 50% effective concentration (EC50) stood at 53 µM.
As to `O=P(O)(O)O[C@@H]1[C@@H](O)[C@H](O)[C@H](O)[C@H](O)[C@H]1OP(=O)(O)O`, the Activity in experiment [2] is 73%. In experiment [1], the EC50 came out at 8.63 µM.
